The whole screen tested about 2,300 compounds, of which about 25 (1%) were called active. This excerpt belongs to a sample that is enriched for actives. A number with no mark means an inactive call.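 Rule for the calls: active = mean inhibition over three replicate wells above the hit threshold derived in the earlier primary screen (cut at about 45% in these data); inactive = the rest.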
Each compound was assayed on Hepatitis C virus core protein (core106 dimerization) (assay: blockers of core106 self-association – biochemical, TR-FRET, triplicate, confirmation (AID 2152;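 note: 0% = DMSO wells and 100% = unlabelled core106 competitor control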)). Details: TR-FRET GST-/Flag-core106 dimerization, HTRF; at 5 µM; hits give high values.
Method in brief: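 Test system – GST- and Flag-tagged HCV core106 peptides, dimerization via antibody TR-FRET · Amount – 17 nM Flag- plus 13.5 nM GST-core106 · Schedule – 4 h incubation, 22.5 °C · Compound dosing – one 5 µM dose, 0.5% DMSO · Detection – TR-FRET, 340 nm excitation, 671/617 nm emission · Reagent – Eu(K)-anti-GST plus XL665-anti-FLAG antibodies · Read-out basis – percent inhibition from emission ratio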

Row | Structure (SMILES) | inhibition
1 | COc1cccc2c1NC(C(=O)O)C1CC=CC21 (centres undefined) | 8.1%
2 | O=C(Cn1c(=O)c2c(ncn2C2CCCC2)n(Cc2ccccc2)c1=O)N1CCc2ccccc21 | 5.72%
3 | COc1ccc(CC(=O)Nc2ccc(-c3nnc(-c4ccccc4)o3)cc2)cc1OC | 56.3% (active)
4 | COc1ccc2c(c1)[nH]c(=O)c1sc3ccccc3c12 | -0.73%
5 | CC1=C(C#N)C(=O)N(C2CCS(=O)(=O)C2)C(=O)/C1=C\c1ccco1 (centres undefined) | 56.2% (active)
6 | CC(=O)Nc1ccc(NC(=O)c2ccc(COc3ccccc3)cc2)cc1 | -12.8%
7 | COc1ccc(/C=N/NC(=O)c2nn(-c3ccc(Cl)cc3)c(=O)c3c(N)scc23)cc1 | 9.33%
8 | Cc1ccc(C)c(S(=O)(=O)N2CCC(c3nc4c(nnn4Cc4ccc5c(c4)OCCO5)c(=O)[nH]3)CC2)c1 | 7.31%
9 | N#Cc1c(-c2ccco2)cc(-c2ccccn2)nc1N | 3.09%
10 | COc1ccc(C(=O)N/C(=C/c2cccc3ccccc23)C(=O)NCCc2c[nH]c3ccccc23)cc1OC | -0.16%
11 | COC/C=C/C1=CC2=CC(=O)C(C)(OC(=O)c3cnc4ccccc4n3)C(=O)C2=CN1Cc1ccc(OC)cc1 (centres undefined) | 2.72%
12 | COc1ccccc1NS(=O)(=O)c1cc(NC(=O)Nc2ccc(Cl)cc2Cl)ccc1N1CCCCC1 | -5.21%
13 | COc1cc(C(=O)NCC(=O)OCC(=O)c2cccc3ccccc23)cc(OC)c1OC | -3.85%
14 | Cc1cc(-c2csc(NC(=O)c3cc4ccccc4o3)n2)c(C)n1C | 22.5%
15 | Cc1ccc(N2C(=O)N3[C@H](c4ccc(F)cc4)[C@@H]4C(=O)N(C5CCCCC5)C(=O)[C@@H]4[C@]3(Cc3ccccc3)C2=O)cc1 | -1.83%
16 | COc1ccc(-n2c(-c3ccccc3)nc(=S)c3c2CCCC3)cc1 | 33.8%
17 | CCOC(=O)C1=C(c2ccccc2)NC(=S)NC1c1cc([N+](=O)[O-])ccc1OC (centres undefined) | -1.99%

Row | Structure (SMILES) | inhibition
18 | O=C(Nc1ccc(Cl)c(Cl)c1)Nc1nnc(-c2ccncc2)s1 | 38.8%
19 | O=Cc1cn(-c2ccccc2)nc1-c1cc2c(ccc3ccccc32)oc1=O | -0.21%
20 | Cc1ccc(-c2csc(N3N=C(c4ccccc4)/C(=C\c4ccc(N(C)C)cc4)C3=O)n2)cc1 | 1.99%
21 | C=CCN1C=C2C(=O)C(C)(OC(=O)CCc3ccccc3)C(=O)C=C2C=C1c1ccc(C#N)cc1 (centres undefined) | 0.52%
22 | O=C(c1ccco1)N1CCN(c2nc(C3CC3)nc3c2nnn3Cc2ccccc2Cl)CC1 | -2.25%
23 | Cc1cc(Cl)ccc1OC(C)C(=O)Nc1ccc(S(=O)(=O)Nc2cnc3ccccc3n2)cc1 (centres undefined) | -3.49%
24 | COc1ccccc1CCNC(=O)c1cc(-c2ccccn2)nc2ccc(Br)cc12 | -9.45%
25 | COc1ccc(CCNC(=O)c2ccc3c(c2)NC(=O)C(CSCc2cc(C)ccc2C)N3)cc1OC (centres undefined) | 2.87%
26 | O=C(COc1ccc([N+](=O)[O-])cc1)Nc1nnc(-c2cccnc2)s1 | 16.4%
27 | O=C(NCCN1C(=O)S/C(=C\c2ccc(Cl)c(Cl)c2)C1=O)c1ccc2c(c1)C(=O)N(Cc1ccncc1)C2=O | 6.43%
28 | COc1ccccc1N1CCN(C(=O)c2ccc3c(c2)NC(=O)C(CSCc2ccccc2C)N3)CC1 (centres undefined) | 25.3%
29 | COc1ccc(-n2nc3cc(C)c(NC(=S)NC(=O)c4ccccc4C)cc3n2)cc1 | 14.3%
30 | Cc1ccc(C)c(NC(=O)CSc2nc3nc(-c4cccs4)cc(C(F)(F)F)c3c(=O)[nH]2)c1 | 4.9%
31 | COC(=O)c1ccccc1NC(=O)CN1C(=O)C2CCCN2c2ncc(Cl)cc21 (centres undefined) | 4.11%
32 | O=C(NNC(=O)c1cccc(-n2cccc2)c1)c1ccc(F)cc1 | 9.23%
33 | CC1=CC(=O)c2c(O)ccc(O)c2C1=O | 35%
34 | O=C1C(Cc2ccccc2)S/C(=N/N=C/c2ccco2)N1c1ccccc1 (centres undefined) | -8.03%
